The values below come from ChEMBL document CHEMBL4350999, “Enhanced tumor retention of NTSR1-targeted agents by employing a hydrophilic cysteine cathepsin inhibitor” (Eur J Med Chem, 2019).

Series [1] has as its target T1, Procathepsin L (Homo sapiens, UniProt P07711). The series is described as follows: Binding affinity to cathepsin L in human HT-29 cells assessed as intracellular adduct formation at 0.74 MBq incubated for 4 hrs and measured after 24 hrs in presence of DOTA-beta-ala-[N-alpha-Me8, Dmt11, Tle12] NT6-13 using 177Lu labelled compound by SDS-PAGE analysis. Type of series: cell-based. On the set-up: dose or concentration left out as unconfirmed. The method in brief: (§1)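 HT-29 cells (1 × 10^6/well) incubated 4 h at 37 °C with 177Lu conjugate (20 μCi, 0.74 MBq) in 1 mL medium, with or without E-64 (10 μM) or NTSR1 peptide N1 (20 μM). Cells washed and refed; at set times cells pooled, RIPA-lysed with protease inhibitor. Lysates heated 85 °C 2 min, run on 16% tris-glycine SDS-PAGE, and phosphor autoradiography taken after 72 h exposure.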

The nature of series [2]: Drug uptake in heart of SCID mouse xenografted with human HT-29 cells pretreated for 1 hr with colchicine at 1 mg/kg, ip followed by 177Lu labelled compound at 0.37 MBq/mouse, iv measured at 24 hrs by gamma counter analysis. Type of series: ADME, organism-based. Conditions: in vivo. The method, boiled down:
(§2)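 HT-29 flank xenografts in female SCID mice (5 × 10^6 cells in Matrigel, about 80 mm3). Colchicine 1 mg/kg was given i.p. before a tail-vein injection of 10 μCi (0.37 MBq) of purified 177Lu-conjugate. Tissues were taken at 24 h, weighed and gamma-counted as %ID/g; mean ± SD, n = 5.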
On the technique in general: A xenograft is tissue or cells of one species grown in another, often human tumour cells in immunodeficient mice.

The nature of series [3]: Drug uptake in liver of SCID mouse xenografted with human HT-29 cells pretreated for 1 hr with colchicine at 1 mg/kg, ip followed by 177Lu labelled compound at 0.37 MBq/mouse, iv measured at 24 hrs by gamma counter analysis. It is filed as ADME, organism-based. As to conditions: in vivo. The method, boiled down:
as §2

The nature of series [4]: Drug uptake in SCID mouse xenografted with human HT-29 cells assessed as tumour retention pretreated for 1 hr with colchicine at 1 mg/kg, ip followed by 177Lu labelled compound at 0.37 MBq/mouse, iv measured at 24 hrs by gamma counter analysis. Type of series: ADME, organism-based. Conditions: in vivo. The method in brief: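 Female SCID mice bearing s.c. flank HT-29 xenografts (5 × 10^6 cells in Matrigel, ~80 mm3). Given 10 μCi (0.37 MBq) 177Lu conjugate i.v. by tail vein; groups sacrificed at 4, 24, 72 h. Tissues weighed and gamma-counted as %ID/g, excretion as %ID; n = 5, mean ± SD. Blocking arms: colchicine 1 mg/kg i.p. beforehand, or D-lysine 40 mg/kg co-injected.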

Series [5] in a line: Drug uptake in pancreas of SCID mouse xenografted with human HT-29 cells using 177Lu labelled compound at 0.37 MBq/mouse, iv co-treated with D-lysine at 40 mg/kg measured at 24 hrs by gamma counter analysis. Type of series: ADME, organism-based. As to conditions: in vivo. The method in brief:
(§3)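 Female SCID mice bore s.c. HT-29 xenografts (5 × 10^6 cells in Matrigel, about 80 mm3). D-lysine 40 mg/kg was co-injected i.v. with 10 μCi (0.37 MBq) of purified 177Lu-conjugate. Tissues were harvested at 24 h, weighed and gamma-counted, reported as %ID/g; mean ± SD, n = 5.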

Series [6] in a line: Drug uptake in kidney of SCID mouse xenografted with human HT-29 cells using 177Lu labelled compound at 0.37 MBq/mouse, iv co-treated with D-lysine at 40 mg/kg measured at 24 hrs by gamma counter analysis. It is filed as ADME, organism-based. As to conditions: in vivo. The method, boiled down: as §3
The target in series [7] is Cathepsin B (Homo sapiens, UniProt P07858). Description: Inhibition of human liver cathepsin B assessed as inhibition constant using Z-Arg-Arg-AMC as substrate measured every 5 mins for 1 hr by fluorescence assay.
Series [8] has as its target T1, Procathepsin L. Description: Inhibition of human liver cathepsin L using Z-Phe-Arg-AMC as substrate assessed as second order rate constant measured every 5 mins for 1 hr by fluorescence assay. The method, boiled down: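 Human liver cathepsin L in acetate buffer pH 5.5 (340 mM sodium acetate, 60 mM acetic acid, 1 mM EDTA, 3 mM DTT). Conjugate 1–500 nM; Z-Phe-Arg-AMC 100 μM; 37 °C. […] Biological triplicate.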

Series [9] can be described thus: Ratio of drug uptake in SCID mouse xenograted with human HT-29 cells assessed as tumour retention to drug uptake in blood of SCID mouse xenografted with human HT-29 cells cotreated with D-lysine at 40 mg/kg measured after 24 hrs using 177Lu labelled compound. It is filed as ADME, organism-based, Tumor/Blood. The method in brief:
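HT-29 s.c. xenografts in female SCID mice. 177Lu conjugate given i.v. by tail vein at 10 μCi (0.37 MBq)/mouse, co-injected with D-lysine 40 mg/kg. Tissues were taken at 24 h, weighed and gamma counted. Uptake expressed as %ID/g (n = 5, mean ± SD); tumor-to-tissue ratios derived from these values.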

Series [10] in a line: Ratio of drug uptake in SCID mouse xenograted with human HT-29 cells assessed as tumour retention to drug uptake in pancreas of SCID mouse xenografted with human HT-29 cells cotreated with D-lysine at 40 mg/kg measured after 24 hrs using 177Lu labelled compound. It is filed as ADME, organism-based, Tumor/Pancreas. Conditions: in vivo.
Series [11] in a line: Ratio of drug uptake in SCID mouse xenograted with human HT-29 cells assessed as tumour retention to drug uptake in muscle of SCID mouse xenografted with human HT-29 cells cotreated with D-lysine at 40 mg/kg measured after 24 hrs using 177Lu labelled compound. Type of series: ADME, organism-based, Tumor/Muscle. Conditions: in vivo.
Series [12] has as its target T1, Procathepsin L. Description: Binding affinity to cathepsin L in human HT-29 cells assessed as intracellular adduct formation at 0.74 MBq incubated for 4 hrs in presence of E-64 using 177Lu labelled compound by SDS-PAGE analysis. It is filed as cell-based. On the set-up: dose or concentration left out as unconfirmed. The method in brief: as §1
Series [13] addresses T1, Procathepsin L. Description: Binding affinity to human liver cathepsin L assessed as protein-conjugate adduct formation at 0.74 MBq incubated for 30 mins in presence of DOTA-beta-ala-[N-alpha-Me8, Dmt11, Tle12] NT6-13 using 177Lu labelled compound by SDS-PAGE analysis. As to conditions: 0.74 M. The method, boiled down: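 Purified human liver CatB or CatL (3 nM) in 50 mM sodium acetate/1 mM EDTA pH 5.0 incubated 30 min with 177Lu conjugate (500,000 cpm) in Tris/MgCl2/DTT buffer pH 5.5, alone or with E-64 (10 μM) or N1 (20 μM). Mixtures heated 85 °C 2 min, run on 16% tris-glycine gel at 110 V for 90 min, and read by phosphor autoradiography.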

Series [14] can be described thus: Drug distribution in human HT-29 cells assessed as adduct signals at 24 hrs relative to baseline. Type of series: ADME, cell-based. As to conditions: ht-29, 24 h. The method, boiled down:
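HT-29 cells preloaded 4 h with 177Lu conjugate (0.74 MBq), washed and chased in fresh medium. Lysates taken at 0 and 24 h and run on SDS-PAGE autoradiography; adduct band radioactivity at 24 h expressed relative to the 0 h intensity.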

Series [15] can be described thus: Drug retention in kidney lysates of mouse xenografted with human HT-29 cells assessed as macromolecule associated radioactivity at 29.6 MBq measured after 72 hrs using 177Lu labelled compound by gamma counter analysis relative to control. It is filed as ADME, tissue-based. As to conditions: in vivo. The method in brief: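 HT-29 xenograft mice given 800 μCi (29.6 MBq) 177Lu conjugate i.v. and killed at 72 h. Tumor, liver and kidney homogenized in RIPA with protease inhibitor and supernatants run on SDS-PAGE autoradiography. Other supernatant aliquots filtered through 10 kDa MWCO devices to give the % macromolecule-associated radioactivity; n = 3.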

Series [16] concerns the target T1, Procathepsin L. The series is described as follows: Inhibition of human liver cathepsin L assessed as pseudo Michaelis-Menten constant at 10 nM using varying levels of Z-Phe-Arg-AMC as substrate measured every 5 mins for 1 hr by fluorescence assay.

The structures appear in SMILES notation. The source made the active and inactive calls. The calls are words filed in the database; no cut-off is given here.

T1 sequence (P07711 114-333 limits assumed): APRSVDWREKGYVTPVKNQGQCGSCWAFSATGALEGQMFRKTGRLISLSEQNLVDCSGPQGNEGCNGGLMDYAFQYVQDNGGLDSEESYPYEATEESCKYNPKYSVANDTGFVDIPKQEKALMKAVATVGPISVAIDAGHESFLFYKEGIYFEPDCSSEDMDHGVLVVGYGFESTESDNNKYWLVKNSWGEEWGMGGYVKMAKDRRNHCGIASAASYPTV

Usually Ki stands for a dissociation constant, usually derived from enzyme kinetics or from competition with a known ligand. What is called Kp is tissue or fluid exposure divided by exposure in the circulation. For `Cc1cc(O)cc(C)c1C[C@H](NC(=O)[C@@H]1CCCN1C(=O)[C@H](CCCNC(=N)N)NC(=O)[C@H](CCCNC(=N)N)N(C)C(=O)[C@@H]1CCCN1C(=O)[C@H](CCCCN)NC(=O)[C@@H](CO)NC(=O)[C@@H](CO)NC(=O)[C@@H](CO)NC(=O)[C@H](Cc1cn(CCNC(=O)[C@H](CCCNC(=N)N)NC(=O)[C@H](CC(C)C)NC(=O)C2OC2C(=O)O)nn1)NC(=O)CN1CCN(CC(=O)O)CCN(CC(=O)O)CCN(CC(=O)O)CC1)C(=O)N[C@H](C(=O)N[C@@H](CC(C)C)C(=O)O)C(C)(C)C` (stereo partly specified), the outcome in series [1] was inactive. Also, the Drug uptake was determined as 0.2 % ID/g in series [2]; 1.4 % ID/g in series [3]; 1.7 % ID/g in series [4]; 0.14 % ID/g in series [5]; 34 % ID/g in [6]; 55% in [14]. In addition, the Drug uptake in [15] came to 80%. In addition, in [7], the Ki turned out to be 0.11 µM. Moreover, in series [8], the K is 24000 M⁻¹ s⁻¹. In addition, the Kp at 24 h in series [9] stood at 299. The Ratio worked out at 75 in series [10] and 250 in [11]. Besides, the outcome in series [12] and in series [13] was Active.
As for `Cc1cc(O)cc(C)c1C[C@H](NC(=O)[C@@H]1CCCN1C(=O)[C@H](CCCNC(=N)N)NC(=O)[C@H](CCCNC(=N)N)N(C)C(=O)[C@@H]1CCCN1C(=O)[C@H](CCCCN)NC(=O)[C@@H](CO)NC(=O)[C@@H](CO)NC(=O)[C@@H](CO)NC(=O)[C@H](Cc1cn(CCNC(=O)[C@H](CCCNC(=N)N)NC(=O)[C@H](CC(C)C)NC(=O)CCC(=O)O)nn1)NC(=O)CN1CCN(CC(=O)O)CCN(CC(=O)O)CCN(CC(=O)O)CC1)C(=O)N[C@H](C(=O)N[C@@H](CC(C)C)C(=O)O)C(C)(C)C`, the K in series [16] stood at 37 µM.
